Screening data (PubChem)
APJ antagonist = APJ receptor antagonism; P35414; CHO-K1 APJ beta-arrestin complementation, luminescence; inhibition, % at 20 µM; 0.32% of 330,000 active; AID 2521;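 active = inhibition above about 40% at 20 µM, limit read from the data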;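 also: cells challenged with 10 nM apelin-13 agonist together with compound; plate controls were apelin-13 plus DMSO wells for no effect and DMSO wells lacking apelin-13 for full effect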
APJ ag = agonists of human APJ apelin receptor. P35414. CHO-K1 APJ PathHunter beta-arrestin, luminescence; 0% DMSO wells, 100% apelin. activation, % at 20 µM. 0.11% of 330,000 active;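 active = activation more than six SD over the plate average, tested at 20 µM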;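 also: 0% = DMSO alone and 100% = apelin-13 at 10 nM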
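Assay system: CHO-K1 APJ beta-arrestin complementation cell line / Compound: single test compound dose, 20 µM final, 1% DMSO / Times: overnight seeding, 90 min compound at 25 °C, 1 h detection / Technique: beta-gal luminescence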
CXCR6 inh = CXCR6 (human) receptor inhibition; CHO-K1 PathHunter CXCR6 beta-arrestin, luminescence; O00574; inhibition, % at 20 µM; 0.36% of 360,000 active; in the data active = inhibition above about 34%, passing the limit was not always enough;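 also: antagonist mode with CXCL16 agonist at 10 nM final; 0% = 10 nM CXCL16 with DMSO and 100% = unstimulated wells without agonist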
CCR6 antag = antagonists of human CCR6 receptor; P51684; CHO-K1 CCR6 PathHunter beta-arrestin, luminescence, CCL20-stimulated; inhibition, % at 20 µM; 0.49% of 340,000 active; AID 493098;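 active = compounds whose inhibition of the agonist-driven luminescence signal at 20 µM reaches about 50%, limit read from the data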;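 also: cells stimulated with CCL20 at 14 nM final; plate controls were DMSO with CCL20 for no effect and DMSO without agonist for full effect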
Target sequence (P51684 whole entry, looked up): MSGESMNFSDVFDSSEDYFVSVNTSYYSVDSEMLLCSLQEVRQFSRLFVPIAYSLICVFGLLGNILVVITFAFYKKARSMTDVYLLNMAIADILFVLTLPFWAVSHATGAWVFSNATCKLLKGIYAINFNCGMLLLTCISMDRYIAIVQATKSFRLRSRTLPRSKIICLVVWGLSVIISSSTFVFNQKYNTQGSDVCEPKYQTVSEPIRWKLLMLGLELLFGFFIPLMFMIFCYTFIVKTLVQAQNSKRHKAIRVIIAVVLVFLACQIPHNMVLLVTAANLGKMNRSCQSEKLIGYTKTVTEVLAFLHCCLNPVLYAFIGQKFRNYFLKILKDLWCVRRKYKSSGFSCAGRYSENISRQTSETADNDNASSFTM
EBI2 block = antagonists of human EBI2 receptor. P32249. EBI2 beta-arrestin recruitment, luminescence, 7a,25-OHC stimulated. inhibition, % at 5 µM. 0.81% of 360,000 active; in the data active = inhibition above about 38%;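 also: enzyme fragment complementation signal reports receptor beta-arrestin coupling in cells; 0% = agonist plus DMSO wells and 100% = wells without agonist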
EBI2 conf = EBI2 (human) antagonism, single concentration confirmation; shares compounds with EBI2 block; EBI2 beta-arrestin luminescence, 7a,25-OHC antagonism; inhibition, % at 5 µM; 29% of 2,400 active; AID 651997;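 active = inhibition of at least 50%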
EBI2 ag = activates EBI2, counter-screen for EBI2 antagonists; 2,400 tested, under 10 active; shares compounds with EBI2 block; EBI2-expressing cells, agonist mode, luminescence, 60 min; 0% vehicle, 100% 7α,25-dihydroxycholesterol control; activation, % at 5 µM;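 active = activation of at least 50%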
bGal counter = counter-screen for EBI2 antagonists: E. coli beta-galactosidase inhibition; purified beta-galactosidase, luminescent Galacton Star, 15 min; inhibition, % at 5 µM; shares compounds with EBI2 block; 1% of 2,400 active; AID 652176;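 active = replicate-average signal at least 3 plate SD below neutral wells, shown as high inhibition, flagging enzyme-inhibiting false positives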;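 also: 0% = DMSO wells with enzyme and 100% = wells lacking enzyme; higher means stronger loss of beta-gal luminescence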
* hit, by the source's call; nt = no result given. In the library only some 1.5% were active in any assay of this set; here they are far more common.

SMILES	APJ antagonist	APJ ag	CXCR6 inh	CCR6 antag	EBI2 block	EBI2 conf	EBI2 ag	bGal counter
O=C(CSc1ncccc1C(=O)O)Nc1ccc2c(c1)OCCO2	16.4	-2.0	8.7	-5.0	-18.4	nt	nt	nt
CCN(CC(=O)NCc1cccs1)CC(=O)Nc1ccccc1C	-0.6	3.5	0.9	-5.1	-1.6	nt	nt	nt
COc1ccc(/C=C/C(=O)Nc2ccc(OC)nc2)cc1	-0.4	-1.4	3.4	3.4	43.8*	15.8	-0.3	1.2
COc1cccc(C(=O)OCC(=O)NC(C)CCc2ccccc2)c1O (configuration not stated)	7.6	-3.1	-2.6	10.8	4.0	nt	nt	nt
CCNC(=S)Nc1ccc(OCC)cc1	8.9	-2.0	-8.2	-2.2	-9.1	nt	nt	nt
C[C@@H]1CN([C@@H](C)CO)C(=O)c2c(c3ccccc3n2C)-c2ccccc2CO[C@H]1CN(C)C(=O)[C@H](C)c1ccccc1	nt	nt	4.2	nt	8.4	nt	nt	nt
CCCCOC(=O)CSc1nc2ccccc2o1	8.8	-1.7	4.8	-4.1	-1.3	nt	nt	nt
OC(COc1ccccc1)CN1CCN(C(c2ccccc2)c2ccccc2)CC1 (configuration not stated)	-0.8	0.3	5.4	3.9	59.5*	22.0	-0.4	-7.9
CCc1ccc(N2CC(C(=O)Nc3ccc(S(=O)(=O)NCC4CCCO4)cc3)CC2=O)cc1 (configuration not stated)	6.5	-2.0	4.9	0.1	60.5*	64.5*	-1.6	-16.8
COC(=O)c1ccc(C2C(Oc3ccccc3)C(=O)N2CCc2ccc(F)cc2)cc1 (configuration not stated)	-10.6	1.1	-8.6	-4.9	53.3*	31.6	-0.5	4.8
O=C(CSc1nc2ccccc2c(=O)[nH]1)NCc1ccc(Cl)cc1	8.2	0.3	-2.7	-2.3	-1.9	nt	nt	nt
Cc1ccc(-c2cc(C#N)c(=O)n(Cc3c(Cl)cccc3Cl)c2)cc1	-20.6	2.0	5.3	-2.6	46.8*	16.8	0.5	-6.7
CCOC(=O)C1(Cc2ccc(OC)cc2)CCN(C(=O)c2cc3ccccc3[nH]2)CC1	-5.6	-2.8	2.8	13.6	67.4*	35.4	-1.2	-2.7
COc1ccc(NC(=O)c2sc(SC)nc2N)cc1	7.3	4.9	-1.4	8.0	6.4	nt	nt	nt
O=C(CN1CCN(S(=O)(=O)c2ccc(Br)cc2)CC1)N/N=C/c1ccncc1	19.5	-2.6	-16.7	3.5	54.3*	32.5	0.4	7.2
O=C(Cc1ccc(S(=O)(=O)N2CCOCC2)s1)Nc1ccccc1Br	-21.2	2.2	-11.5	-2.4	7.8	nt	nt	nt
CCc1nc2ccc(C(=O)NCCOc3ccc(OC)cc3)cn2c1N(CC)Cc1cccc(Br)c1	nt	nt	17.0	nt	74.3*	47.8	-0.4	4.6
C#CCOc1ccc(/C=C2\SC(=S)N(Cc3cccnc3)C2=O)cc1	9.9	3.8	8.9	9.3	-10.6	nt	nt	nt
CN(Cc1cccc(F)c1)C(=O)c1cccc(S(=O)(=O)N2CCN(Cc3ccccc3)CC2)c1	0.7	-3.3	-14.8	1.4	5.2	nt	nt	nt
OC(CN1CCN(c2ncc(C(F)(F)F)cc2Cl)CC1)c1ccccc1 (configuration not stated)	-2.1	-2.5	-8.2	0.8	-0.3	nt	nt	nt
Cc1ccc(C)c(S(=O)(=O)N2CCN(C(=O)CCC(=O)c3cc(C)sc3C)CC2)c1	-0.8	-3.9	-2.4	10.3	78.2*	50.8*	4.3	2.7
CCc1nc2ccc(C(=O)NCCOc3ccc(OC)cc3)cn2c1N(CC)CCOC	nt	nt	-3.4	nt	45.2*	37.0	1.6	0.4
O=C(NCCC1=CCCCC1)C1CCCN(S(=O)(=O)c2ccccc2)C1 (configuration not stated)	14.1	-2.8	1.9	5.4	-5.2	nt	nt	nt
CCOc1cc(S(=O)(=O)N2CCC(Cc3ccccc3)CC2)c(OCC)cc1-n1cnnn1	8.6	-6.2	-0.9	15.7	45.3*	21.8	0.7	4.5
Cc1cc(NC(=O)c2ccc([N+](=O)[O-])cc2Cl)ccc1NC(=O)c1ccco1	-34.4	nt	-11.8	4.2	-19.1	nt	nt	nt
CC[C@]1(C(=O)OC)[C@H]2C(=O)N(Cc3ccccc3)C(=O)[C@H]2[C@H]2CN(C)C(=NC)N21	nt	nt	2.3	29.4	-1.0	nt	nt	nt
